# Experimental data: ChEMBL document CHEMBL4680103, “In Vitro and in Vivo Anti-Trypanosoma cruzi Activity of New Arylamine Mannich Base-Type Derivatives” (J Med Chem, 2016)
# Activity calls are given as the source filed them. No cut-off for these calls is given here.
# What was measured:
# [1] = system: Trypanosoma cruzi; test: (§1) Antitrypanosomal activity against Trypanosoma cruzi Arequipa trypomastigotes infected in BALB/c mouse assessed as reduction in parasitemia level in adipose tissue measured during acute phase (days 0 to 40 post infection) at 100 mg/kg, po dosed on alternating days (7 to 15 days post infection) by PCR analysis; assay type: functional, organism-based
# [2] = system: Trypanosoma cruzi; test: Antitrypanosomal activity against Trypanosoma cruzi Arequipa amastigote forms infected in African green monkey Vero cells incubated for 72 hrs by Giemsa staining based micrscopy; assay type: functional, organism-based
# Summary of the method: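 Vero cells (RPMI, 10% inactivated FBS, 37 °C, 5% CO2) were seeded at 1×10^4/well on coverslips and cultured 2 days. They were infected 24 h with metacyclic forms at 10:1. After washing off free parasites, drugs were added at 0.1–100 µM for 72 h. Slides were methanol-fixed and Giemsa-stained; amastigotes were counted in 200 host cells versus untreated. IC50 was calculated.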
# [3] = system: Trypanosoma cruzi; test: as §1, with “stomach” for “adipose tissue”; assay type: functional, organism-based
# [4] = system: Trypanosoma cruzi; test: Antitrypanosomal activity against Trypanosoma cruzi Tulahuen epimastigote forms incubated for 72 hrs by hemocytometry; assay type: functional, organism-based
# Summary of the method: (§2)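 Epimastigotes grown in MTL medium with 10% inactivated FBS at 28 °C. Compounds were dissolved in DMSO (0.01% v/v) and added at 0.1–100 µM for 72 h. Parasites were counted in a Neubauer chamber. IC50 (50% growth inhibition) was derived by linear regression of Kc values. Values are averages of four determinations.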
# [5] = system: Trypanosoma cruzi; test: Antitrypanosomal activity against Trypanosoma cruzi Arequipa epimastigote forms incubated for 72 hrs by hemocytometry; assay type: functional, organism-based; summary of the method: as §2
# [6] = Inhibition of Trypanosoma cruzi Arequipa Fe-SOD by NBT dye based spectrophotometry
# Summary of the method: (§3)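 Fe-SOD source: Arequipa epimastigote homogenate (STE buffer pH 7.8, sonication, centrifugation, supernatant; protein by Bradford); CuZn-SOD was commercial human erythrocyte enzyme. Activity was measured as NBT reduction by superoxide in 50 mM potassium phosphate pH 7.8, with compounds at 5 concentrations (1–100 µM). A560 was read before and after 10 min under lamp light with stirring. Three rate determinations; Newman–Keuls test.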
# [7] = Genotoxicity in Salmonella typhimurium TA100 at 0.03 to 2.25 ug/plate incubated for 48 hrs in presence of liver S9 fraction by Ames test; assay type: toxicity, subcellular; conditions: salmonella enterica subsp. enterica serovar typhimurium, s9, 48 h
# Summary of the method: (§4)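 Preincubation Ames assay. […] Top agar with trace histidine/biotin (0.05 mM each) was added and poured onto glucose minimal agar. Plates were incubated 48 h at 37 °C and His+ revertants counted. DMSO was the negative control, with strain-appropriate positive controls. Technical triplicates.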
# [8] = system: Trypanosoma cruzi; test: Antitrypanosomal activity against Trypanosoma cruzi infected in African green monkey Vero cells assessed as reduction in number of trypomastigotes measured up to 10 days by Giemsa staining based hemocytometry; assay type: functional; conditions: time day <=10
# Summary of the method: (§5)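 Vero cells infected with metacyclic forms (10:1) were exposed to one concentration per compound immediately after infection for 12 h at 37 °C, 5% CO2. After washing, cultures were kept 10 days with fresh medium every 48 h. Every 48 h, % infected cells and amastigotes per infected cell (200 Giemsa-stained cells) and medium trypomastigotes (Neubauer) were scored. Means of three experiments.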
# [9] = system: Trypanosoma cruzi; test: as §1, with “bone marrow” for “adipose tissue”; assay type: functional, organism-based
# [10] = system: Trypanosoma cruzi; test: Antitrypanosomal activity against Trypanosoma cruzi Arequipa trypomastigotes infected in BALB/c mouse assessed as reduction in splenomegaly by measuring weight percent of spleens […] at 50 mg/kg, po dosed on alternating days (7 to 15 days post infection) by PCR analysis (reference value: 1.603%); assay type: functional; set-up: scale not given: the % may be the effect or the level left
# [11] = system: Trypanosoma cruzi; test: Antitrypanosomal activity against Trypanosoma cruzi Arequipa trypomastigotes infected in BALB/c mouse assessed as reduction in mouse mortality measured during acute phase (days 0 to 40 post infection) at 50 to 100 mg/kg, po dosed on alternating days (7 to 15 days post infection); assay type: functional, organism-based; conditions: dose 50-100 mg/kg
# [12] = system: Trypanosoma cruzi; test: Antitrypanosomal activity against Trypanosoma cruzi Arequipa trypomastigotes infected in BALB/c mouse assessed as reduction in splenomegaly by measuring weight percent of spleens […] at 100 mg/kg, po dosed on alternating days (7 to 15 days post infection) by PCR analysis (reference value: 1.603%); assay type: functional
# [13] = system: Trypanosoma cruzi; test: (§6) Antitrypanosomal activity against Trypanosoma cruzi Arequipa trypomastigotes infected in BALB/c mouse assessed as reduction in parasitemia level in brain measured during acute phase (days 0 to 40 post infection) at 100 mg/kg, po dosed on alternating days (7 to 15 days post infection) by PCR analysis; assay type: functional, organism-based
# [14] = Genotoxicity in Salmonella typhimurium TA102 at 0.03 to 2.25 ug/plate incubated for 48 hrs in absence of liver S9 fraction by Ames test; assay type: toxicity; conditions: salmonella enterica subsp. enterica serovar typhimurium, s9, 48 h; summary of the method: as §4
# [15] = system: Trypanosoma cruzi; test: Antitrypanosomal activity against Trypanosoma cruzi Arequipa trypomastigotes infected in BALB/c mouse assessed as parasitemia re-activation level measured during chronic phase ( day 90 post infection) at 100 mg/kg, po dosed on alternating days (7 to 15 days post infection) relative to acute phase infection (reference value: […]%); assay type: functional
# [16] = system: Vero; test: Cytotoxicity in African green monkey Vero cells incubated for 72 hrs; assay type: cell-based; conditions: Chlorocebus sabaeus
# [17] = system: Trypanosoma cruzi; test: Antitrypanosomal activity against Trypanosoma cruzi infected in African green monkey Vero cells assessed as reduction in infection rate measured up to 10 days by Giemsa staining based hemocytometry; assay type: functional; conditions: time day <=10; summary of the method: as §5
# [18] = Genotoxicity in Salmonella typhimurium TA1537 at 0.03 to 2.25 ug/plate incubated for 48 hrs in presence of liver S9 fraction by Ames test; assay type: toxicity, subcellular; conditions: salmonella enterica subsp. enterica serovar typhimurium, s9, 48 h; summary of the method: as §4
# [19] = target: T1, Superoxide dismutase [Cu-Zn] (Homo sapiens, UniProt P00441); test: Inhibition of human erythrocyte CuZn-SOD by NBT dye based spectrophotometry; summary of the method: as §3
# T1 sequence (P00441 whole entry): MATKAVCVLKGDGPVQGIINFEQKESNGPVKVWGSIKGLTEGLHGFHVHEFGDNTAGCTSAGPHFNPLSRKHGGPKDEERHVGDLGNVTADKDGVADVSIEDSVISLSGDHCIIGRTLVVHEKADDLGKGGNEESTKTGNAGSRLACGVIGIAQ
# [20] = system: Trypanosoma cruzi; test: Antitrypanosomal activity against Trypanosoma cruzi Arequipa trypomastigotes infected in BALB/c mouse assessed as reduction in parasitemia level in lung measured during acute phase (days 0 to 40 post infection) at 100 mg/kg, po dosed on alternating days (7 to 15 days post infection) by PCR analysis; assay type: functional, organism-based
# [21] = system: Trypanosoma cruzi; test: as §6, with “muscle” for “brain”; assay type: functional, organism-based
# [22] = target: T1, Superoxide dismutase [Cu-Zn]; test: Inhibition of human erythrocyte CuZn-SOD at 100 uM by NBT dye based spectrophotometry; summary of the method: as §3
# [23] = Genotoxicity in Salmonella typhimurium TA98 at 0.03 to 2.25 ug/plate incubated for 48 hrs in presence of liver S9 fraction by Ames test; assay type: toxicity, subcellular; conditions: salmonella enterica subsp. enterica serovar typhimurium, s9, 48 h; summary of the method: as §4
# [24] = system: Trypanosoma cruzi; test: as §6, with “level in heart measured during” for “level in brain measured during”, “infection) at 50 to 100 mg/kg,” for “infection) at 100 mg/kg,”; assay type: functional, organism-based; conditions: dose 50-100 mg/kg
# [25] = Genotoxicity in Salmonella typhimurium TA100 at 0.03 to 2.25 ug/plate incubated for 48 hrs in absence of liver S9 fraction by Ames test; assay type: toxicity; conditions: salmonella enterica subsp. enterica serovar typhimurium, s9, 48 h; summary of the method: as §4
# [26] = system: Trypanosoma cruzi; test: Antitrypanosomal activity against Trypanosoma cruzi Tulahuen trypomastigote froms infected in mouse blood incubated for 24 hrs by Neubauer chamber based assay; assay type: functional, organism-based
# Summary of the method: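 Mouse blood taken at peak parasitemia (day 7) was diluted with uninfected blood to 4×10^6 trypomastigotes/mL, then 1:2 in RPMI 1640. Drugs from DMSO stocks were added at 1, 10, 25, 50 and 100 µM and incubated 24 h at 4–8 °C. Parasites were counted in a Neubauer chamber in triplicate. IC50 was calculated versus control.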
Compound,Activity [1],IC50 [2],Activity [3],IC50 [4],IC50 [5],IC50 [6],Activity [7],inhibition (INH) [8],Activity [9],Activity [10],Activity [11],Spleen weight percent [12],Activity [13],Activity [14],Activity [15],IC50 [16],inhibition (INH) [17],Activity [18],IC50 [19],Activity [20],also measured
O=C(CCN1CCN(c2ccc(C(F)(F)F)cc2)CC1)c1csc2ccc(F)cc12,Active,27.9 µM,Active,14 µM,51.7 µM,102 µM,Non-Toxic,68%,Active,1.621%,Active,1.041%,Active,Non-Toxic,0%,896 µM,47%,Non-Toxic,206 µM,Active,Activity [21]: Active; inhibition [22]: inactive; Activity [23]: Non-Toxic; Activity [24]: Active; Activity [25]: Non-Toxic; IC50 [26]: 45.8 µM
O=C(CCN1CCN(c2ccc(F)cc2)CC1)c1csc2ccc(F)cc12,Active,12.7 µM,Active,0.4 µM,30.7 µM,16.8 µM,Non-Toxic,47%,Active,1.061%,Active,0.825%,Active,Non-Toxic,0%,759 µM,54%,Non-Toxic,215 µM,Active,Activity [21]: Active; inhibition [22]: inactive; Activity [23]: Non-Toxic; Activity [24]: Active; Activity [25]: Non-Toxic; IC50 [26]: 1.9 µM
